ChEMBL document CHEMBL1131093, “ATP-Citrate lyase as a target for hypolipidemic intervention. 2. Synthesis and evaluation of (3R,5S)-omega-substituted-3-carboxy-3, 5-dihydroxyalkanoic acids and their gamma-lactone prodrugs as inhibitors of the enzyme in vitro and in vivo” (J Med Chem, 1998)
Where “and” joins values, the source holds several entries; their conditions need not be identical. Identical values can stand only once.

Legend:
HepG2 [1] = test: Inhibition of fatty acid synthesis in HepG2 cells was measured at 5 uM concentration.; format: functional, Homo sapiens; design: scale not given: the % may be the effect or the level left
Outline: (§1)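 Compounds were applied to HepG2 cells as their γ-lactone prodrugs. De novo cholesterol synthesis, fatty acid synthesis and cellular ATP levels were each expressed as % of control. Significance was marked at p < 0.001.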

HepG2 [2] = test: Inhibition of ATP levels in HepG2 cells was measured at 15 uM concentration.; format: functional, Homo sapiens; design: scale not given: the % may be the effect or the level left; outline: as §1
HepG2 [3] = test: Inhibition of cholesterol synthesis in HepG2 cells was measured at 30 uM concentration.; format: functional, Homo sapiens; design: scale not given: the % may be the effect or the level left; outline: as §1
HepG2 [4] = test: (§2) Inhibition of fatty acid synthesis in HepG2 cells was measured at 15 uM concentration.; format: functional, Homo sapiens; design: scale not given: the % may be the effect or the level left; outline: as §1
HepG2 [5] = test: Inhibition of ATP levels in HepG2 cells was measured at 30 uM concentration.; format: functional, Homo sapiens; design: scale not given: the % may be the effect or the level left; outline: as §1
HepG2 [6] = test: Inhibition of ATP levels in HepG2 cells was measured at 5 uM concentration.; format: functional, Homo sapiens; design: scale not given: the % may be the effect or the level left; outline: as §1
HepG2 [7] = test: Inhibition of cholesterol synthesis in HepG2 cells was measured at 15 uM concentration.; format: functional, Homo sapiens; design: scale not given: the % may be the effect or the level left; outline: as §1
HepG2 [8] = test: Inhibition of cholesterol synthesis in HepG2 cells was measured at 5 uM concentration.; format: functional, Homo sapiens; design: scale not given: the % may be the effect or the level left; outline: as §1
HepG2 [9] = test: as §2; format: functional, Homo sapiens; design: scale not given: the % may be the effect or the level left; outline: as §1; remark: listed apart in the source
HepG2 [10] = test: Inhibition of fatty acid synthesis in HepG2 cells was measured at 30 uM concentration.; format: functional, Homo sapiens; design: scale not given: the % may be the effect or the level left; outline: as §1
HepG2 [11] = test: Inhibition of fatty acid synthesis in HepG2 cells was measured at 300 uM concentration.; format: functional, Homo sapiens; design: scale not given: the % may be the effect or the level left; outline: as §1
HepG2 [12] = test: Inhibition of ATP levels in HepG2 cells was measured at 1000 uM concentration.; format: functional, Homo sapiens; design: scale not given: the % may be the effect or the level left; outline: as §1
HepG2 [13] = test: Inhibition of ATP levels in HepG2 cells was measured at 300 uM concentration.; format: functional, Homo sapiens; design: scale not given: the % may be the effect or the level left; outline: as §1
HepG2 [14] = test: Inhibition of cholesterol synthesis in HepG2 cells was measured at 1000 uM concentration.; format: functional, Homo sapiens; design: scale not given: the % may be the effect or the level left; outline: as §1
HepG2 [15] = test: Inhibition of cholesterol synthesis in HepG2 cells was measured at 300 uM concentration.; format: functional, Homo sapiens; design: scale not given: the % may be the effect or the level left; outline: as §1
HepG2 [16] = test: Inhibition of fatty acid synthesis in HepG2 cells was measured at 1000 uM concentration.; format: functional, Homo sapiens; design: scale not given: the % may be the effect or the level left; outline: as §1
HepG2 [17] = test: Inhibition of fatty acid synthesis in HepG2 cells was measured at 100 uM concentration.; design: scale not given: the % may be the effect or the level left
HepG2 [18] = test: Inhibition of cholesterol synthesis in HepG2 cells was measured at 100 uM concentration.; design: scale not given: the % may be the effect or the level left
HepG2 [19] = test: Inhibition of ATP levels in HepG2 cells was measured at 10 uM concentration.; format: functional, Homo sapiens; design: scale not given: the % may be the effect or the level left; outline: as §1
HepG2 [20] = test: (§3) Inhibition of fatty acid synthesis in HepG2 cells was measured at 10 uM concentration.; format: functional, Homo sapiens; design: scale not given: the % may be the effect or the level left; outline: as §1
HepG2 [21] = test: Inhibition of ATP levels in HepG2 cells was measured at 3 uM concentration.; format: functional, Homo sapiens; design: scale not given: the % may be the effect or the level left; outline: as §1
HepG2 [22] = test: Inhibition of cholesterol synthesis in HepG2 cells was measured at 10 uM concentration.; format: functional, Homo sapiens; design: scale not given: the % may be the effect or the level left; outline: as §1
HepG2 [23] = test: Inhibition of cholesterol synthesis in HepG2 cells was measured at 3 uM concentration.; format: functional, Homo sapiens; design: scale not given: the % may be the effect or the level left; outline: as §1
HepG2 [24] = test: Inhibition of fatty acid synthesis in HepG2 cells was measured at 3 uM concentration.; format: functional, Homo sapiens; design: scale not given: the % may be the effect or the level left; outline: as §1
HepG2 [25] = test: as §3; format: functional, Homo sapiens; design: scale not given: the % may be the effect or the level left; outline: as §1; remark: listed apart in the source
HepG2 [26] = test: Inhibition of ATP levels in HepG2 cells was measured at 28.2 uM concentration.; format: functional, Homo sapiens; design: scale not given: the % may be the effect or the level left
Rattus norvegicus [27] = test: % Reduction of plasma triglyceride in the rat was measured at dose 37.5 mg/kg/d; format: functional
Outline: (§4)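 Male Sprague-Dawley rats were kept on a reverse 12 h light/12 h dark cycle with free access to RM1 powdered diet and water. Compound was given orally by gavage as two doses 24 h apart. Blood was drawn mid dark cycle, 4 h after the second dose, into EDTA. Plasma was separated at 1500g for 15 min. Triglyceride was measured enzymatically (GPO-PAP) and reported as % reduction from control.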

Rattus norvegicus [28] = test: % Reduction of plasma triglyceride in the rat was measured at dose 75 mg/kg/d; format: functional; outline: as §4

## O=C(O)C[C@@]1(O)C[C@@H](CCCCCCc2ccc(Cl)cc2Cl)OC1=O (stereo in doubt; (-)-77)
HepG2 [1]
  Control: 123%
HepG2 [2]
  Control: 99% and 98%
HepG2 [3]
  Control: 9%
HepG2 [4]
  Control: 82%
HepG2 [5]
  Control: 98%
HepG2 [6]
  Control: 101%
HepG2 [7]
  Control: 37% and 33%
HepG2 [8]
  Control: 105%
HepG2 [9]
  Control: 90%
HepG2 [10]
  Control: 39%

## O=C(O)C[C@@](O)(C(=O)O)[C@H](O)C(=O)O
HepG2 [11]
  Control: 79%
HepG2 [12]
  Control: 104%
HepG2 [13]
  Control: 103%
HepG2 [14]
  Control: 15%
HepG2 [15]
  Control: 40%
HepG2 [16]
  Control: 57%
HepG2 [17]
  Control: 87%
HepG2 [18]
  Control: 110%

## O=C(O)C[C@@]1(O)C[C@@H](CCCCCCc2ccc(Cl)cc2-c2ccccc2)OC1=O
HepG2 [19]
  Control: 96% and 100%
HepG2 [20]
  Control: 88%
HepG2 [21]
  Control: 98%
HepG2 [5]
  Control: 95%
HepG2 [22]
  Control: 65% and 60%
HepG2 [23]
  Control: 101%
HepG2 [24]
  Control: 108%
HepG2 [25]
  Control: 75%

## Cc1cn(-c2cc(Cl)ccc2CCCCCC[C@@H]2C[C@](O)(CC(=O)O)C(=O)O2)cc1C
HepG2 [19]
  Control: 96% and 101%
HepG2 [26]
  Control: 96%
HepG2 [21]
  Control: 98%
HepG2 [22]
  Control: 82%
HepG2 [23]
  Control: 104%
HepG2 [24]
  Control: 102%
Rattus norvegicus [27]
  Reduction: 10%
Rattus norvegicus [28]
  Reduction: 20%
HepG2 [25]
  Control: 75% and 89%
